# Source: PubChem
# Rows were chosen to be rich in hits. Some 3.8% of all compounds tested hit in one or more screens of this group.
# KCNK3 block – human KCNK3 channel inhibition, primary screen; CHO-KCNK3 thallium flux, FluxOR fluorescence; stronger effect = lower value; 340,000 tested, 0.84% active; O14649; B-score at 10 µM;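 active = B-score under library mean minus 4 SD, starting fluorescence ratio at most library mean plus 5 SD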;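 also: more negative B-score means stronger inhibition of thallium flux through KCNK3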
# KCNQ1 block – inhibitors of human KCNQ1 potassium channel. P51787. CHO-K1 KCNQ1, FluxOR thallium flux fluorescence; stronger effect = higher value. B-score at 10 µM. 310,000 tested, 1.3% active. AID 2642;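 active = compounds whose thallium flux B-score, printed positive for inhibition, exceeds three library SD while starting fluorescence stays within three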;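 also: channel opened by potassium depolarization with thallium stimulus after 20 min compound exposure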
# Kir21 block – inhibitors of mouse Kir2.1 inward-rectifier potassium channel; 310,000 tested, 0.85% active; B-score at 10 µM; HEK293-Kir2.1, FluxOR thallium flux fluorescence; stronger effect = lower value; AID 1672; P35561;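 active = fluorescence ratio B-score at or below minus 3 SD of library scores, with starting-brightness B-score within 2 SD, cut at about -4.2 in these data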;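 also: channel flux triggered by added potassium and thallium sulfate stimulus; B-score of peak minus minimum fluorescence over baseline after thallium stimulus; more negative B-score means stronger Kir2.1 block with less thallium influx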
# Target sequence (P35561 whole entry, looked up): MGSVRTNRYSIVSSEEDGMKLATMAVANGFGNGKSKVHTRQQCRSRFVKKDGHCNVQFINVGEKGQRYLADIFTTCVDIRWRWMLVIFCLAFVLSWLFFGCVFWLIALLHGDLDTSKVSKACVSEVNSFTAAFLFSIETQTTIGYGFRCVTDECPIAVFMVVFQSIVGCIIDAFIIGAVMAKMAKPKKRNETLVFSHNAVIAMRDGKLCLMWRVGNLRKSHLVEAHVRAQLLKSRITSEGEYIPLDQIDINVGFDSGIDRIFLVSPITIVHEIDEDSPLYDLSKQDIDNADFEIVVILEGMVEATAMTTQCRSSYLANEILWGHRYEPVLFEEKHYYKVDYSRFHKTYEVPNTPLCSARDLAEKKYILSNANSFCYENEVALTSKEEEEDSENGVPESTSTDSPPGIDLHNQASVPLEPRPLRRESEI
# KCNK9 inh – blocks the human KCNK9 two-pore domain potassium channel; Q9NPC2; AID 488922; 310,000 tested, 1.2% active; B-score at 10 µM; HEK293 KCNK9, FluxOR thallium flux fluorescence; stronger effect = lower value;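 active = ratio B-score over 3 SD below the library mean, with starting fluorescence within 5 SD of its mean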;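 also: negative B-score means less thallium flux so channel inhibition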
# KCNQ1 pot – human KCNQ1 channel potentiation or activation. CHO-K1 KCNQ1, thallium flux FluxOR fluorescence; stronger effect = higher value. B-score at 10 µM. 310,000 tested, 0.35% active. AID 2648;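 active = fluorescence ratio B-score, a plate-corrected score, at least three library SD, with initial intensity B-score within 5 SD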
#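 assay system = KCNQ1-transfected CHO-K1 cells | medium = assay buffer with matched DMSO | probe or stimulus = depolarizing K+/Tl+ stimulus, K2SO4 and Tl2SO4 each 12.5 mM in 5x stock | dosing = single dose | incubation = dye 90 min, compound 20 min, room temperature | detection = kinetic FluxOR fluorescence, 10 s baseline plus 110 s post-stimulus | evaluation = ratio B score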
# hERG protect – compounds protecting human hERG from proarrhythmic drug block; activation (rescue from dofetilide block), less the hit threshold, % at 10 µM; CHO-hERG, FluxOR thallium flux, dofetilide IC70 present; AID 1511; 310,000 tested, 0.51% active;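 active = activation above the mean of controls blocked by dofetilide plus 5 SD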;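 also: thallium influx through hERG after potassium depolarization seen as dye fluorescence rise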
# KCNK9 block conf – human KCNK9 inhibitor confirmation; shares compounds with KCNK9 inh; inhibition, % at 10 µM; AID 492992; 4,900 tested, 43% active; HEK293 KCNK9 cells, FluxOR thallium flux fluorescence;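 active = thallium signal inhibited by more than 5 SD of the compound-free buffer control wells, on both duplicate plates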;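 also: 0% = assay buffer control wells without compound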
# Kir21 sel – mouse Kir2.1 off-target activity of KCNK9 modulators. Kir2.1 cells, FluxOR thallium flux fluorescence. inhibition, % at 10 µM. shares compounds with KCNK9 inh. 4,900 tested, 4% active;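 active = thallium signal drop more than 5 SD beyond the mean of the no-compound control wells, seen in both duplicate plates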;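 also: signal is fluorescence rise after thallium addition divided by baseline fluorescence; plate controls were assay buffer only for no effect and full block by chlorpromazine control for full effect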
# KCNK9 uninduced – non-induced cell nonspecific activity of KCNK9 modulators; shares compounds with KCNK9 inh; inhibition, % at 10 µM; AID 492997; 4,900 tested, 40% active; non-induced KCNK9-HEK293, FluxOR thallium flux;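 active = thallium signal drop beyond 5 SD of the untreated control mean, on both duplicate plates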;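 also: plate controls were buffer only IC0 wells for no effect and SID17386958 at its maximal inhibitory level for full effect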
# The depositor's hits bear a star; i = inactive; . = no result shown.
SMILES,KCNK3 block,KCNQ1 block,Kir21 block,KCNK9 inh,KCNQ1 pot,hERG protect,KCNK9 block conf,Kir21 sel,KCNK9 uninduced
CCCNC(=O)C(Cc1ccccc1F)NC(=O)c1ccc(C#N)cc1 (stereo not drawn),i,.,.,.,.,.,.,.,.
C=CCn1c(SCc2cc(C(C)=O)ccc2OCC)nc2ccccc2c1=O,i,i,1.2,-13*,i,-6,66%*,i,43%*
O=C(Oc1ccccc1)c1ccccc1OS(=O)(=O)c1ccccc1,i,i,2,-9.5*,i,0,44%*,i,34%*
CCN1C[C@@H]2[C@@H]3C(=O)N(C)C(=O)[C@@H]3[C@](CC)(C1=O)N2C(=O)c1ccccc1,i,.,.,.,.,.,.,.,.
COc1ccc(N(CCCN2C(=O)c3cccc4cccc(c34)C2=O)C(=O)c2cccs2)cc1,i,i,0.43,i,i,-8,.,.,.
COc1ccc(-c2csc3ncnc(N4CCN(S(=O)(=O)c5ccc(Cl)s5)CC4)c23)cc1,i,i,-1.3,i,i,-14,.,.,.
CC(C)(C)c1ccc(C(=O)N2CCC(NC(=O)c3ccccc3)CC2)cc1,i,i,1.2,i,i,-3,.,.,.
COC(=O)c1cc2c(ccn2-c2ccc(F)cc2)n1Cc1ccc(OC)cc1,i,i,0.03,i,i,-6,.,.,.
CN(C)S(=O)(=O)c1ccc(N2CCCC2)c(C(=O)Nc2ccccc2OC(F)F)c1,i,i,0.18,i,i,-8,i,i,i
COc1ccc(C)cc1NC(=O)C1CCN(C(=O)C2CC(=O)N(c3ccc(C)cc3)C2)CC1 (stereo not drawn),i,i,-0.65,i,i,-1,.,.,.
Cc1ccc(CN2C(=O)C(Cc3ccccc3)Nc3ncnc(N4CCCCC4)c32)cc1 (stereo not drawn),i,i,1.6,-14*,i,-8,64%*,i,38%*
O=C1C2CCCN2C(=O)N1CCN1CCN(c2cccc(C(F)(F)F)c2)CC1 (stereo not drawn),i,.,.,.,.,.,.,.,.
COc1ccc(Br)cc1CN(C)CC(=O)Nc1ccccc1Cl,i,i,-5.4*,-8.7*,i,-14,34%*,36%*,36%*
O=C(COc1ccc2ccccc2c1)N1c2ccccc2Sc2ccccc21,i,i,-2.1,-13*,i,-3,56%*,i,46%*
CC(=O)c1cccc(NC(=O)C(OC(=O)/C=C/c2ccc3c(c2)OCO3)c2ccccc2)c1 (stereo not drawn),i,i,0.03,-9.3*,i,-15,24%*,i,i
O=C(COc1ccccc1-c1ccccc1)N/N=C/c1cccc2ccccc12,i,i,-0.57,i,i,-2,.,.,.
Cc1ccc(C(=O)NCCNc2ccc([N+](=O)[O-])cc2C(F)(F)F)cc1,i,i,-1.1,i,i,-5,.,.,.
CCCCOn1c(C)c(C(=O)OCC)c2c3no[n+]([O-])c3ccc21,i,i,1.2,i,i,-1,.,.,.
COc1ccc(N2CC(C(=O)NCc3nnnn3-c3ccc(C)c(C)c3)CC2=O)cc1 (stereo not drawn),i,i,0.14,i,i,-8,.,.,.
c1ccc(CSc2nnnn2-c2ccc3c(c2)OCCO3)nc1,i,i,0.18,i,i,0,.,.,.
Cc1cccc2sc(NC(=O)C3CC3)nc12,i,i,0.92,i,i,-5,.,.,.
CC(=O)c1ccc(OCc2cc(C(=O)N3CCC(c4ccncc4)CC3)no2)cc1,i,i,-1.1,i,i,-15,.,.,.
COC(=O)C1=CN(Cc2ccc(C)cc2)C=C(C(=O)OC)C1c1ccc(F)c(F)c1,i,i,0.1,-11*,i,-10,i,i,39%*
Cc1sc2ncnc(N3CCC(C)CC3)c2c1C,i,i,1.5,i,i,-12,.,.,.
Cc1ccc(SCCN2CCC(NC(=O)OCc3ccccc3)CCC2=O)cc1 (stereo not drawn),i,i,-1.7,i,i,-12,i,i,i
SMILES,KCNK3 block,KCNQ1 block,Kir21 block,KCNK9 inh,KCNQ1 pot,hERG protect,KCNK9 block conf,Kir21 sel,KCNK9 uninduced
CC(Oc1ccc(F)cc1Br)c1nc2ccccc2c(=O)[nH]1 (stereo not drawn),i,i,0.87,i,i,-12,.,.,.
S=C(c1cn(Cc2ccc(Br)cc2)c2ccccc12)N1CCOCC1,i,i,-0.4,-10*,i,-16,34%*,i,40%*
N/C(Cc1ccc(Cl)cc1Cl)=N\OC(=O)c1cccs1,i,i,-0.09,i,i,-19,.,.,.
Cc1c(C(=O)OCC(=O)c2c(N)n(CC(C)C)c(=O)n(C)c2=O)oc2ccccc12,i,i,-1.2,i,i,-14,i,i,i
CN(C)/C=c1\sc2c(C#N)cc(C(=O)c3ccc(Br)cc3)n2c1=O,i,i,0.19,-8.4*,i,-7,36%*,62%*,78%*
CCn1c(SCc2cccc(C)c2)nnc1-c1ccccc1,i,i,-6.1*,i,i,-14,i,i,i
CC(NC(=O)CCCCCCN1C(=O)c2ccccc2C1=O)c1ccc2c(c1)CCCC2 (stereo not drawn),i,i,0.43,i,i,-4,i,i,i
Cc1cnc(CN2CCc3c([nH]c4ccccc34)C2C2CCCCC2)[nH]1 (stereo not drawn),i,i,-4,i,i,-10,.,.,.
O=S(=O)(c1ccccc1)N1CCN(Cc2cccc(Br)c2)CC1,i,i,1.2,i,i,-6,.,.,.
COc1ccc(C2=NCC(CSc3nnc(-c4ccc5c(c4)OCO5)o3)S2)cc1 (stereo not drawn),i,i,1.4,i,i,-13,i,i,i
CCOC(=O)C(CSCc1ccccc1)NC(=O)OC(C)(C)C (stereo not drawn),i,i,-4.3*,i,i,-6,i,i,i
CN(C)S(=O)(=O)Oc1ccsc1C(=O)Nc1ccc(Cl)cc1,-11*,i,-0.36,-11*,i,-8,33%*,i,40%*
O=C1c2ccccc2C(Nc2ccc(F)c(Cl)c2)N1c1ccccn1 (stereo not drawn),i,i,0.58,i,i,-8,.,.,.
COc1cccc(CN(C)C(=O)c2cccc(S(=O)(=O)N3CCN(c4ccccc4)CC3)c2)c1OC,i,.,.,.,.,.,.,.,.
COc1cc(OC)nc(Oc2ccccc2C(=O)Oc2ccc(Cl)cc2)n1,i,i,0,-9*,i,1,44%*,i,39%*
